According to ChEMBL document CHEMBL1212828, “Synthesis and biological evaluation of novel pyrazole compounds” (Bioorg Med Chem, 2010):
pEC50, pIC50: −log10 of the molar value. Active and inactive are the calls of the source. The rule behind the calls is not given here.

What was measured:
THP-1 [1] = test: Antiinflammatory activity in human THP1 cells assessed as reduction in LPS and IFN-gamma-induced MCP level after 24 hrs; type: functional, cell-based; settings: Homo sapiens, THP-1, 24 h; read-out: IC50
In short: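 THP-1 cells (5 × 10^5 cells/mL, DMEM-F12 with 5% FBS) pretreated 15 min with compound or DMSO vehicle, then stimulated with 0.5 µg/mL LPS plus 150 U/mL IFN-γ. After 24 h, MCP-1 in cell-free medium measured by ELISA. IC50 estimated from concentration–response; randomized block ANOVA.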

THP-1 [2] = test: Neuroprotective activity against LPS and IFN-gamma-stimulated neurotoxin production in human THP1 cell assessed as inhibition of THP1 cell secretion-induced toxicity to human SH-SY5Y cells after 72 hrs by MTT assay; type: functional, cell-based; settings: THP-1, 72 h
In short: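 THP-1 cells pretreated 15 min with compound, then stimulated with LPS (0.5 µg/mL) plus IFN-γ (150 U/mL) for 24 h. Cell-free supernatant transferred to SH-SY5Y cells plated 24 h earlier (2 × 10^5 cells/mL). After 72 h, SH-SY5Y viability read by MTT (0.5 mg/mL, 1 h, 37 °C, OD570) or by LDH release (OD490, relative to Triton X-100 lysis). IC50 estimated.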

THP-1 [3] = test: Cytotoxicity against human THP1 cells assessed as reduction in cell viability; type: cell-based
In short: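 THP-1 cells in DMEM-F12 with 5% FBS, 24-well plates, pretreated 15 min with compound or DMSO vehicle, then stimulated with LPS 0.5 µg/mL plus IFN-γ 150 U/mL for 24 h. Death read as supernatant LDH (iodonitrotetrazolium formazan, 490 nm, fraction of Triton X-100 lysate); survival by MTT; MCP-1 by ELISA. Concentration effects by randomized block ANOVA; 8–11 independent experiments.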

[4] = biological target: T1, Prostaglandin G/H synthase 2 (Homo sapiens) (UniProt P35354); test: Inhibition of human COX2 at 100 uM
T1 sequence (whole entry): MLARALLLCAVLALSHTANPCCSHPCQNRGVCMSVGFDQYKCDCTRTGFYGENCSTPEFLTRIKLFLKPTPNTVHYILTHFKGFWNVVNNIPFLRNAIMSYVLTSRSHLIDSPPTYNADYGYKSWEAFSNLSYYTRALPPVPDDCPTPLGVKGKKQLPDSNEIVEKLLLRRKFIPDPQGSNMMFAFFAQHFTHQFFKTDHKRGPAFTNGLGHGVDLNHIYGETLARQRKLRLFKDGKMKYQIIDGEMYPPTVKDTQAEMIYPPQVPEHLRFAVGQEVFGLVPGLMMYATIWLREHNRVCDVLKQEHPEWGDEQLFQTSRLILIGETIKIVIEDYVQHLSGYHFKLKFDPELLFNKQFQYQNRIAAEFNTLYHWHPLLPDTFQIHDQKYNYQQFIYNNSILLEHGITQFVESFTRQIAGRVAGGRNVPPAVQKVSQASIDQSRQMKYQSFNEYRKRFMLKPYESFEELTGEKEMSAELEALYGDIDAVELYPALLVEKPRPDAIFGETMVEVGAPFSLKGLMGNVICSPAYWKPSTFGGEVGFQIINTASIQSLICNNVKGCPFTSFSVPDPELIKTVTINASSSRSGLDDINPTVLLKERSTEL
In short: (§1)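 Screening kit with ovine COX-1 and human recombinant COX-2, run per manufacturer's protocol; percent inhibition of prostaglandin production measured for each isoform.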

SH-SY5Y = test: Neuroprotective activity in human SH-SY5Y cells; type: functional, cell-based
In short: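 SH-SY5Y cells seeded at 2 × 10^5/mL in DMEM-F12 with 5% FBS; after 24 h medium replaced by supernatant of THP-1 cells stimulated 24 h with LPS + IFN-γ, or by medium containing 250 µM H2O2, with compound added at transfer. Cell death measured by LDH assay 72 h later; five independent experiments; randomized block ANOVA.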

SH-SY5Y (Homo sapiens) = test: Neuroprotective activity against LPS and IFN-gamma-induced human THP1 cell supernatant-induced death of human SH-SY5Y cells after 72 hrs by MTT assay; settings: THP-1
[5] = biological target: T2, Prostaglandin G/H synthase 1 (Ovis aries) (UniProt P05979); test: Inhibition of ovine COX1 at 100 uM; in short: as §1
T2 sequence (whole entry): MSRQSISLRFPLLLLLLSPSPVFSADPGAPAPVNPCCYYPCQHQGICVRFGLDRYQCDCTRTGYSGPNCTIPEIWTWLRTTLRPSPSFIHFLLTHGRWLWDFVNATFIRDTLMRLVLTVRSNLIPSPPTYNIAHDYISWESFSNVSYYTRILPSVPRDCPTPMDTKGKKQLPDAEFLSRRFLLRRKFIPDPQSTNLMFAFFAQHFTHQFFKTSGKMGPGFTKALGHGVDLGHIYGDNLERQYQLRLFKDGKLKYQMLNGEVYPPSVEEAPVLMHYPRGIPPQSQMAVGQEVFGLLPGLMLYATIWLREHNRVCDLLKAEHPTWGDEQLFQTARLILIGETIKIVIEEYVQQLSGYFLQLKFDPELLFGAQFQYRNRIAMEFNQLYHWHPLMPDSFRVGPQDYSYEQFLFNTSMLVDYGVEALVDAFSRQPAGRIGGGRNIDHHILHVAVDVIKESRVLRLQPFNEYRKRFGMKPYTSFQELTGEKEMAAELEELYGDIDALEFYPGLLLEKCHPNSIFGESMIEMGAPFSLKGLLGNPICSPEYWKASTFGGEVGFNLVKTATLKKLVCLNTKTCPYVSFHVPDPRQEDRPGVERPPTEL

Rattus norvegicus [6] = test: Antiinflammatory activity in Wistar albino rat assessed as inhibition of formalin-induced paw edema at 20 mg/kg, po administered 1 hr prior to formalin challenge measured after 2 hrs relative to control; type: functional
In short: (§2)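 Male Wistar rats, 180–200 g, groups of five; single oral dose 1 h before 2% formalin (0.1 mL) into subplantar left hind paw under light ether anaesthesia. Paw volume read by water plethysmometer at baseline and 1, 2, 3, 4 h; % inhibition = control (Vt−Vo) minus treated (Vt−Vo), over control, ×100. Means ± SEM; ANOVA with Student–Newman–Keuls.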

Rattus norvegicus [7] = test: Toxicity in Wistar albino rat assessed as ulcerogenic activity at 300 mg/kg, po qd for 3 days; type: organism-based; set-up: dose 300 mg/kg, route oral; settings: in vivo, 72 h
In short: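 Rats in groups of five, fasted 12 h with water ad libitum; oral dosing in two equal portions at 0 and 12 h for three days, 300 mg/kg per day; control given 1% gum acacia. Killed 6 h after last dose; stomach opened along greater curvature, saline-washed, inspected under 3× lens for hyperemia, hemorrhage, erosion or ulcer.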

Rattus norvegicus [8] = test: Antiinflammatory activity in po dosed Wistar albino rat assessed as inhibition of formalin-induced paw edema after 3 hrs relative to control; type: functional
Rattus norvegicus [9] = test: Antiinflammatory activity in Wistar albino rat assessed as inhibition of formalin-induced paw edema at 20 mg/kg, po administered 1 hr prior to formalin challenge measured after 4 hrs relative to control; type: functional; in short: as §2
Rattus norvegicus [10] = test: Antiinflammatory activity in Wistar albino rat sub-acute inflammatory model assessed as inhibition of formalin-induced paw edema at 20 mg/kg, po administered 1 hr prior to formalin challenge measured on day 8 relative to control; type: functional
In short: (§3)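 Male Wistar rats, 180–200 g, five per group, dosed orally 20 mg/kg daily for 7 consecutive days. Formalin (2%, 0.1 mL) injected subplantar into left hind paw under light ether 1 h after dosing, repeated on day 3. Paw volume measured plethysmographically on days 1 and 8; inhibition expressed relative to untreated controls.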

Rattus norvegicus [11] = test: Antiinflammatory activity in Wistar albino rat sub-acute inflammatory model assessed as inhibition of formalin-induced paw edema at 20 mg/kg, po administered 1 hr prior to formalin challenge measured on day 1 relative to control; type: functional; in short: as §3
Rattus norvegicus [12] = test: Antiinflammatory activity in Wistar albino rat assessed as inhibition of formalin-induced paw edema at 20 mg/kg, po administered 1 hr prior to formalin challenge measured after 3 hrs relative to control; type: functional; in short: as §2
Rattus norvegicus [13] = test: Antiinflammatory activity in Wistar albino rat assessed as inhibition of formalin-induced paw edema at 20 mg/kg, po administered 1 hr prior to formalin challenge measured after 1 hr relative to control; type: functional; in short: as §2
Rattus norvegicus [14] = test: Antiinflammatory activity in Wistar albino rat assessed as inhibition of turpentine oil-induced granuloma at 20 mg/kg, po qd for 7 days post turpentine oil challenge measured on day 8; type: functional
In short: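 In ether-anaesthetized male Wistar rats (five per group) a dorsal subcutaneous pouch is formed with 2 mL air, then 0.5 mL turpentine oil is injected. Oral dosing at 20 mg/kg starts 1 h before turpentine and continues 7 days. On day 8 the exudate is drawn by syringe and its volume recorded; % inhibition = (Vcontrol − Vtreated)/Vcontrol × 100.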

[15] = Acute toxicity in Wistar albino rat after 24 hrs; type: organism-based; settings: in vivo, read-out: ALD50
In short: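 Male Wistar albino rats (180–200 g), fasted 24 h, groups of five; compound given orally in graded doses of 0.1–3.0 g/kg. Mortality recorded at each dose after 24 h to estimate approximate acute lethal dose (ALD50).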

| SMILES | pIC50 (THP-1 [1]) | pIC50 (THP-1 [2]) | pEC50 (THP-1 [3]) | inhibition in vivo at 20 mg/kg (Rattus norvegicus [6]) [%] | Activity (Rattus norvegicus [7]) [%] | ED50 (Rattus norvegicus [8]) [mg/kg] | inhibition in vivo at 20 mg/kg (Rattus norvegicus [9]) [%] | inhibition in vivo at 20 mg/kg (Rattus norvegicus [10]) [%] | inhibition in vivo at 20 mg/kg (Rattus norvegicus [11]) [%] | inhibition in vivo at 20 mg/kg (Rattus norvegicus [12]) [%] | inhibition in vivo at 20 mg/kg (Rattus norvegicus [13]) [%] | inhibition in vivo at 20 mg/kg (Rattus norvegicus [14]) [%] | also measured |
| --- | --- | --- | --- | --- | --- | --- | --- | --- | --- | --- | --- | --- | --- |
| N#Cc1cnn(-c2ccccc2)c1NC(=O)C(=O)NCCCN1CCOCC1 | < 3.30 | 4.00 | < 3.30 |  |  |  |  |  |  |  |  |  |  |
| N#Cc1cnn(-c2ccccc2)c1NC(=O)C(=O)NC1CCCCC1 | < 3.30 | 3.60 | 4.10 |  |  |  |  |  |  |  |  |  |  |
| COC(=O)c1nc2c(cnn2-c2ccccc2)c(=O)[nH]1 | 4.00 | 4.70 | 4.40 |  |  |  |  |  |  |  |  |  | inhibition [4]: 14.2%; Activity (SH-SY5Y): inactive; Activity (SH-SY5Y (Homo sapiens)): Active; inhibition [5]: 16.4% |
| C[C@@H](NC(=O)C(=O)Nc1c(C#N)cnn1-c1ccccc1)c1ccccc1 |  |  |  | 36 | 0 | 18.9 | 50 | 33 | 39 | 44 | 56 | 39 | LD50 at 24 h [15]: > 300 mg/kg |
| C[C@H](NC(=O)C(=O)Nc1c(C#N)cnn1-c1ccccc1)c1ccccc1 |  |  |  | 32 | 0 | 22.4 | 39 | 35 | 41 | 38 | 37 | 49 | LD50 at 24 h [15]: > 300 mg/kg |
| Cc1ccc(-c2cc(C(F)(F)F)nn2-c2ccc(S(N)(=O)=O)cc2)cc1 [CELECOXIB] | 4.15 | 5.30 |  | 41 | 0 | 15.7 | 47 | 41 | 37 | 56 | 38 | 46 |  |
| COc1ccc2c(c1)c(CC(=O)O)c(C)n2C(=O)c1ccc(Cl)cc1 [INDOMETHACIN] |  |  |  |  | 100 |  |  |  |  |  |  |  |  |
| N#Cc1cnn(-c2ccccc2)c1NC(=O)C(=O)NCCc1ccccc1 |  |  | 5.00 |  |  |  |  |  |  |  |  |  |  |
